Measurements: ChEMBL document CHEMBL1134091, “Aromatic inhibitors of dehydroquinate synthase: synthesis, evaluation and implications for gallic acid biosynthesis” (Bioorg Med Chem Lett, 2001)

Legend:
[1] = target: T1, 3-dehydroquinate synthase (Escherichia coli K-12, UniProt P07639); assay: Inhibition constant for binding to Co2+ form of 3-dehydroquinate synthase (DHQ) purified from Escherichia coli
T1 sequence (P07639 whole entry): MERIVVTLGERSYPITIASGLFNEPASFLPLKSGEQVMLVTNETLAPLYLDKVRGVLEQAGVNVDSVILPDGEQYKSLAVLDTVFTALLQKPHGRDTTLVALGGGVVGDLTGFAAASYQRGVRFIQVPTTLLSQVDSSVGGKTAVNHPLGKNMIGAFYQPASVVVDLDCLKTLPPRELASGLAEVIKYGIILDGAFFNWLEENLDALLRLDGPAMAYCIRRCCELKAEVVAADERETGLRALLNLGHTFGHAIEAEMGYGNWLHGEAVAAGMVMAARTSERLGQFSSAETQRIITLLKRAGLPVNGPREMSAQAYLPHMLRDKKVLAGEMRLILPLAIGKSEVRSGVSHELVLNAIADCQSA
Summary of the method: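 E. coli DHQ synthase, Co2+ form, purified with […] in all buffers from lysis onward. Assayed at rt in 50 mM MOPS pH 7.5 with […], 10 mM NAD+, 1 unit dehydroquinase, varied DAHP and inhibitor; 0.024 units enzyme added last. A234 increase followed. Ki from Dixon plots, or as half the I50 x-intercept at DAHP = Km ([…]).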

[2] = target: T1, 3-dehydroquinate synthase; assay: Inhibition constant for binding to Zn2+ form of 3-dehydroquinate synthase (DHQ) purified from Escherichia coli
Summary of the method: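 E. coli DHQ synthase, Zn2+ form, purified with 75 mM ZnSO4 replacing CoCl2 in all buffers. Assayed at rt in 50 mM MOPS pH 7.5 with […] mM NAD+, 1 unit dehydroquinase, varied DAHP and inhibitor; 0.024 units enzyme added last. A234 increase followed. Ki from Dixon plots, or as half the I50 x-intercept at DAHP = Km ([…]).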

[3] = substrate: Oc1ccccc1O; assay: Kinetics expressed as Michaelis-Menten constant against Co2+ form of 3-dehydroquinate synthase purified from Escherichia coli
Summary of the method: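 Co2+-form enzyme from E. coli, with CoCl2 in all buffers from lysis through purification. Coupled assay in 50 mM MOPS pH 7.5 with CoCl2, NAD+, dehydroquinase (1 unit) and varying DAHP substrate. Equilibrated at rt, then started with 0.024 units synthase. Absorbance rise at 234 nm followed over time. Initial rates taken from linear least-squares fits of progress curves.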

[4] = substrate: Oc1ccccc1O; assay: Kinetics expressed as Michaelis-Menten constant against Zn2+ form of 3-dehydroquinate synthase purified from Escherichia coli
Summary of the method: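 Zn2+-form enzyme from E. coli, purified with ZnSO4 replacing CoCl2 in every buffer from cell lysis onward. Coupled assay in 50 mM MOPS pH 7.5 with ZnSO4, NAD+, dehydroquinase (1 unit) and varying DAHP substrate. Equilibrated at rt, then started with 0.024 units synthase. Absorbance increase at 234 nm monitored. Initial rates from linear least-squares fits.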

Q: Which Ki [1] does the source give for O=C(O)c1ccc(O)c(O)c1 [PROTOCATECHUIC ACID] here?
A: 44 µM

Q: What about the Ki [2] of the same molecule?
A: 65 µM

Q: For O=P(O)(O)CCc1cccc(O)c1O, which Ki [1] is on record?
A: 200 µM

Q: And the Ki [2]?
A: 90 µM

Q: How did the Ki [1] turn out when O=C(O)c1cc(O)c(O)c(CP(=O)(O)O)c1 was run?
A: 21 µM

Q: And the Ki [2]?
A: 0.35 µM

Q: Which Ki [1] does the source give for O=C(O)c1cc(O)c(O)c(CCP(=O)(O)O)c1 here?
A: 5 µM

Q: What about the Ki [2] of the same molecule?
A: 1.7 µM

Q: With Oc1ccccc1O [CATECHOL] as the molecule, how does the Ki [1] read?
A: 880 µM

Q: And the Ki [2]?
A: 630 µM

B1: 3-dehydroquinate synthase (Escherichia coli K-12), P07639 (protein)
chain: MERIVVTLGERSYPITIASGLFNEPASFLPLKSGEQVMLVTNETLAPLYLDKVRGVLEQAGVNVDSVILPDGEQYKSLAVLDTVFTALLQKPHGRDTTLVALGGGVVGDLTGFAAASYQRGVRFIQVPTTLLSQVDSSVGGKTAVNHPLGKNMIGAFYQPASVVVDLDCLKTLPPRELASGLAEVIKYGIILDGAFFNWLEENLDALLRLDGPAMAYCIRRCCELKAEVVAADERETGLRALLNLGHTFGHAIEAEMGYGNWLHGEAVAAGMVMAARTSERLGQFSSAETQRIITLLKRAGLPVNGPREMSAQAYLPHMLRDKKVLAGEMRLILPLAIGKSEVRSGVSHELVLNAIADCQSA
Q: Which results are given for B1?
A: Km [3]: 18 µM; Km [4]: 16 µM
